Screening results (PubChem)
Shown are actives, neighbours in structure and some others; about 3.5% of the full set was active somewhere.
RGS4 inh = inhibitors of human RGS4 | HEK293 M3R/RGS4 inducible, Fluo-4 calcium flux; hits give high values; triggered by carbachol at its EC20 | B-score at 10 µM | 0.45% of 310,000 active;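 active = B-score, a plate-corrected calcium signal, over three deviations above library mean, with baseline fluorescence within five deviations of library mean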;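 note: RGS4 expression induced by doxycycline in cells with stable M3 receptor; B-score is computed from the integrated fluorescence ratio over baseline after carbachol; higher B-score means a larger calcium signal and so more RGS4 inhibition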
Target sequence (P49798 whole entry, looked up): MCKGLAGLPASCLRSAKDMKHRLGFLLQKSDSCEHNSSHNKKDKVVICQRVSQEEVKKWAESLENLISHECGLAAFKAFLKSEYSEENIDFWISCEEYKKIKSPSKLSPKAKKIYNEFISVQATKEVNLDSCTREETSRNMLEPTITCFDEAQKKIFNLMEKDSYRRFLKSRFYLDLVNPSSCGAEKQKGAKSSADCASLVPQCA
MrgX1 agonist = agonists of human MrgX1 receptor | MrgX1-HEK293 cells, Fluo-4 calcium fluorescence, agonist mode; hits give high values | B-score at 10 µM | 0.44% of 310,000 active | AID 588627;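 active = calcium response B-score plate-corrected fluorescence ratio at least 3 library SD, with starting fluorescence B-score inside 5 SD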
Target sequence (Q96LB2 whole entry, looked up): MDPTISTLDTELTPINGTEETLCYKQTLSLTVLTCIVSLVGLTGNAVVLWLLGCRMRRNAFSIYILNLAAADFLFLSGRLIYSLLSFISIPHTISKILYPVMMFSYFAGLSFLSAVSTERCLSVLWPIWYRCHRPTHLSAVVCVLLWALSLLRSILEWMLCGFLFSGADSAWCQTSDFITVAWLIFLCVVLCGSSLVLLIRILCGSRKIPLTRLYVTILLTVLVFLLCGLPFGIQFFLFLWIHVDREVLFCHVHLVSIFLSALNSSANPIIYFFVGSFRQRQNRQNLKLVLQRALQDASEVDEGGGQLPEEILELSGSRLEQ
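Assay system: stable human MrgX1 HEK293 cell line. Quantity: 15,000 cells per well. Schedule: cells plated overnight, dye loaded 0.5 h 37 °C, 0.5 h room temperature. Detection: Fluo-4 NW calcium-flux fluorescence, kinetic read. Read-out basis: peak-minus-minimum fluorescence over baseline, converted to B scores. Control set: positive and negative control wells on each plate.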
RGS4 act = potentiators or activators of RGS4; HEK293 M3R/inducible RGS4, carbachol calcium flux Fluo4; hits give low values; AID 463111; B-score at 10 µM; 0.92% of 310,000 active;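 active = B-score of the integrated calcium signal more than 4 SD below the library mean, with starting fluorescence not abnormally high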;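 note: negative B-score means reduced calcium response which marks RGS4 activation or potentiation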
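Assay system: Inducible-RGS4 HEK293 cells carrying M3 receptor | Schedule: Compound preincubation 20 min at room temperature before agonist | Signal: Kinetic calcium fluorescence imaging with Fluo4-AM dye, 2 µM | Read-out basis: B score from integrated fluorescence ratio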
MrgX1 antagonist = antagonists of human MrgX1 receptor. B-score at 10 µM. AID 588676. 1.3% of 310,000 active. MRGX1-HEK293 calcium flux, Fluo-4, BAM8-22 antagonism; hits give low values;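 active = calcium-response B-score plate-corrected more than 3 library SD below zero, starting fluorescence within 5 deviations, no agonist response on first addition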;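 note: peak minus trough fluorescence over baseline after final BAM8-22 challenge near maximal dose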
MrgX1 allo act = allosterically activates human MrgX1 receptor signaling; Q96LB2; MrgX1-HEK293, Fluo-4 calcium flux, FDSS; hits give high values; B-score at 10 µM; 0.63% of 310,000 active;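 active = plate-corrected calcium response at least 3 library SD above typical, normal starting fluorescence, not activating the receptor alone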;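 note: compound read alongside a low EC10 to EC30 dose of BAM8-22 agonist; peak minus trough fluorescence over baseline measured at the second addition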
An asterisk follows results filed as active; i = inactive; x = no result given.

SMILES	RGS4 inh	MrgX1 agonist	RGS4 act	MrgX1 antagonist	MrgX1 allo act
C=CCOC(=O)C1=C(C)NC(=O)NC1c1cc(Cl)cc(Cl)c1OC (centres undefined)	i	i	i	i	i
[O-][n+]1cccc2c(Br)cc(Br)c(O)c21	i	i	i	-4.7*	i
COc1ccc(-c2cc(N)n(S(=O)(=O)c3c(F)c(F)c(F)c(F)c3F)n2)cc1OC	i	i	i	-6.9*	i
Cc1ccc(NC(=O)c2nn(C34CC5CC(CC(C5)C3)C4)cc2[N+](=O)[O-])cc1	i	i	i	-5*	i
C=CCn1c(=O)/c(=C/c2ccc(Cl)cc2)s/c1=C(/C#N)c1nnc2n1CCCCC2	i	i	i	i	i
COc1ccc(/C=N/NC(=O)COc2ccc3ccccc3c2)c(C(=O)O)c1OC	i	i	i	-5.4*	i
Cc1ccc(C2(CC(=O)O)CCOC(C)(C)C2)cc1 (centres undefined)	i	i	i	i	i
Cc1ccc(S(=O)(=O)NCc2ccc(C(=O)NCCCN3CCC(Cc4ccccc4)CC3)cc2)cc1	i	i	i	i	i
CCOC(=O)N1CCN(C(=O)CN(C)S(=O)(=O)c2ccc(F)cc2)CC1	i	i	i	i	i
Cn1c(CS/C(N)=N/N=C/c2ccccc2)c(Br)c(=O)n1-c1ccccc1	i	46*	i	i	i
Cc1nc2ccccn2c1/C(O)=C1\C(=O)C(=O)N(CCCN(C)C)C1c1ccc(F)cc1 (centres undefined)	x	i	x	-4.8*	i
COc1cc2nc(N(CCN(C)C)C(=O)c3ccc4ccccc4c3)sc2cc1OC	i	i	i	i	i
CCOC(=O)C(Cc1cc(C(C)=O)ccc1OC(C)C)C(=O)OCC	i	i	i	i	i
Cc1cccc(CS(=O)(=O)c2cn(CC(=O)N3CCOCC3)c3ccccc23)c1	i	i	i	i	i
COc1ccc(N2C(=O)CC(Sc3nc4ccccc4s3)C2=O)cc1 (centres undefined)	i	i	i	i	i
COC(=O)CS(=O)(=O)c1nnc([C@H](Cc2ccccc2)NC(=O)OC(C)(C)C)o1	i	30*	i	i	i
O=[N+]([O-])c1ccc2nc(-c3ccc(Cl)cc3)[nH]c2c1	i	i	i	-5.8*	i
O=[N+]([O-])c1ccc(NC(=S)NCc2ccc(F)cc2)cc1	i	27*	i	i	i
CCC(C)(O)c1[nH]c2ccc(C(F)(F)F)cc2c1C (centres undefined)	i	i	i	i	i
Cc1nc2ccccc2n1C(=O)N(C)C	i	i	i	i	i
COc1ccc(-c2nn(-c3ccccc3)cc2/C=C2/SC(=S)N(CCC(=O)O)C2=O)cc1	i	i	-7.2*	-6*	i
CCC1(C(=O)c2ccccc2)C(c2ccc([N+](=O)[O-])cc2)C1(C(=O)OC)C(=O)OC (centres undefined)	i	27*	i	i	i
CN1CCN(c2ccc(NC(=O)C(C)(c3ccccc3)c3ccccc3)cc2)CC1	i	i	i	i	i
O=C(CNC(=O)C1CCCCC1)Nc1ccccc1	i	i	i	i	i
Cc1cc(C)nc(OC(=O)c2c(Cl)cc(Cl)cc2Cl)n1	i	i	i	i	i
SMILES	RGS4 inh	MrgX1 agonist	RGS4 act	MrgX1 antagonist	MrgX1 allo act
CC(C)N(C(=O)c1nn(C)c2c1CSc1ccccc1-2)C1CCCCC1	i	i	i	i	15*
CN(C)c1ccc(/C=N/N=C(N)N)cc1[N+](=O)[O-]	i	37*	i	i	i
c1ccc(CCNc2ncnc3nc[nH]c23)cc1	i	i	i	i	i
CCCCCCCC[n+]1cccc2c3ccccc3ccc21	i	i	-9.9*	i	i
O=C1NC(=S)S/C1=C\c1coc2ccccc2c1=O	i	i	i	i	7.6*
CCCS(=O)(=O)c1c(S(=O)(=O)CCC)c2cnccn2c1C(=O)c1ccc(CC)cc1	i	i	i	i	i
O=C(Cn1ncc2c3ccccc3n(Cc3ccccc3)c2c1=O)NCCCN1CCCC1=O	i	i	i	-8.1*	i
COc1ccc(C(=O)Nc2nnc(SCC(=O)NC3CC3)s2)cc1	i	i	i	i	i
Cc1cc(C)nc(N2CCC(C(=O)N3CCN(c4cc(Cl)ccc4C)CC3)CC2)n1	i	i	-7.3*	i	i
CCCCCCCCSc1nnc(CSc2nc3nc(C)cc(C)n3n2)o1	i	i	-8.3*	i	i
COc1cc(C(C[N+](=O)[O-])c2c(C)cc3ccccn23)ccc1O (centres undefined)	i	i	i	i	i
Cc1sc(NC(=O)CN(CCc2ccccc2)C(=O)C2CC2)c(C(N)=O)c1C	i	i	i	i	i
CC(=O)NCCC(=O)Nc1sc2c(c1-c1nc3ccccc3[nH]1)CCCC2	i	i	i	i	i
CC(C)(C)c1cc(NCc2ccccn2)n2ncc(-c3ccccc3)c2n1	i	i	i	i	i
CC1CC1C(=O)OCC(=O)NNC(=O)COc1ccc(Br)cc1 (centres undefined)	i	i	i	-6.5*	i
CC1(C(=O)N2CC3(CC(c4ccccc4)=NO3)C[C@H]2C(=O)NCC(N)=O)CC1 (some centres undefined)	i	i	i	-5.6*	i
CN1CCc2c(sc3nc(SCC(=O)N4CCOCC4)n(-c4ccc(Cl)cc4)c(=O)c23)C1	i	i	i	i	i
Cc1ccccc1CN(CC(=O)Nc1cccc([N+](=O)[O-])c1)S(=O)(=O)c1ccc(Cl)cc1	i	i	-7.2*	i	i
CCCS(=O)(=O)c1c(S(=O)(=O)CCC)c2cnccn2c1C(=O)c1ccc(OC)cc1	i	i	i	i	13*
O=C1CCN(CCCc2ccccc2)CCN1[C@H](CO)Cc1ccccc1	i	i	i	i	i
CC(C)C[C@@H](COc1ccccc1)N1CCN(CCc2ccccc2)CCC1=O	i	i	i	i	11*
COc1ccc(N(C)C(=O)c2onc3c2CCCC3)cc1	i	i	i	i	i
O=C(N/N=C/c1ccc(O)cc1)c1[nH]c2ccc(Br)cc2c1-c1ccccc1	i	i	i	i	i
CC(=O)Nc1ccc(OCCOc2ccc(/C=C3\C(=N)N4N=C(C(C)C)SC4=NC3=O)cc2)cc1	i	32*	i	i	i
COC(=O)c1c(NC(=O)Cc2ccccc2)sc(C)c1C	i	i	i	i	i
